Assay [1] can be described thus: inhibitors of TNFa-induced NFkB p65 translocation, primary screen, imaging, HUVEC, MLSMR starter and 10KST1 sets (AID 438;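 active = inhibition above 20% together with a positive visual image hit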;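 also: compound added about 3h40 before a 20 min TNFalpha stimulation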;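 as to inhibition: signal is the nuclear over cytoplasmic p65 intensity ratio per well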). Conditions: HUVEC TNFa-induced p65 nuclear translocation; cell count: measured here: nuclei count (cytotoxicity indicator), at 2.08 µM; inhibition: at 2 µM, stronger effect = higher value, 0% TNFa-plus-vehicle, 100% no-TNFa wells.
Assay [2] in a line: endothelial E-selectin expression blockers – imaging, HUVEC, immunofluorescence, MLSMR starter and 10KST1 sets, primary screen (AID 487;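 active = visually confirmed hit in the image check and inhibition above 20%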;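 as to inhibition: signal is fraction of cell area covered by stained E-selectin grains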;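 as to nuclei count: 100% = median nuclei count of all wells on the same plate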). Conditions: HUVEC TNFalpha-induced E-selectin immunofluorescence imaging, at 2 µM; inhibition: stronger effect = higher value; nuclei count: measured here: cell number, toxicity.
Assay [3] in a line: Primary imaging screen for DUSP6 inhibitors that restore phospho-Erk in transfected HeLa cells, chemical complementation (AID 609;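 active = compounds giving at least 50% inhibition in the cell-based MKP-3 phosphatase rescue imaging test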;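 as to inhibition: phospho-Erk level distribution per well compared with pooled transfected vehicle control wells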). Conditions: HeLa MKP-3 transfected, phospho-Erk imaging KS statistic, at 10 µM, cells stimulated with TPA for 15 min.
In assay [4] the target is Dual specificity protein phosphatase 6 (Homo sapiens) (UniProt Q16828). The assay is described as above. The settings on record: HeLa MKP-3 transfected, phospho-Erk imaging KS statistic; at 10 µM; stronger effect = higher value; cells stimulated with TPA for 15 min.
In assay [5] the target is Voltage-gated potassium channel subunit beta-2 (Rattus norvegicus) (UniProt P62483). The assay can be described thus: inhibitors of rat Kvbeta2 reductase activity – biochemical, NADPH fluorescence, primary screen (AID 622;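 active = fluorescence slope higher than the sample average by over 3 SD, cut at about -0.22 in these data, passing the limit was not always enough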;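 also: slope of raw intensity against log time taken from 70 to 1610 s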). Conditions: recombinant KvBeta, 4-cyanobenzaldehyde reduction, at 10 µM, stronger effect = higher value.
Assay [6] has the same target. The assay is described as follows: enhancers of rat Kvbeta2 NADPH turnover – biochemical, NADPH fluorescence, primary screen (AID 623).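 Also: fluorescence intensity change per second fitted from 20 to 320 s.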 Conditions: Recombinant KvBeta, NADPH fluorescence decrease slope, 10 min; at 10 µM; stronger effect = lower value.
In assay [7] the target is Muscarinic acetylcholine receptor M4 (Homo sapiens) (UniProt P08173). The assay can be described thus: M4-linked GIRK flux change, two-sided – cell-based, HEK293 M4/GIRK, thallium flux, BTC-AM, M4 allosteric agonist project, primary screen (AID 625;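 active = fluorescence slope after compound addition differing from the mean of all tested samples at 99.7% confidence, mostly higher but some lower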;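 also: thallium influx through GIRK channels coupled to M4 in HEK293 cells with BTC-AM dye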). Conditions: at 10 µM, actives lie on both sides. An outline of the steps:
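System: HEK293 cells with M4 receptor and GIRK channels | Incubation: Cells overnight at 37 °C, BTC-AM loading 1 h, reads 2 min total | Technique: Kinetic BTC-AM fluorescence sampled at 1 Hz, 10 s pre-addition baseline | Measure: Post-addition slope, 15–24 s, of baseline-normalized fluorescence | Control set: Carbachol positive, DMSO negative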

A short description of assay [8]: inhibitors of larval lipid processing in zebrafish, primary screen, whole organism, PED6 fluorescence, gall bladder and intestine (AID 686;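 active = a full or partial loss of lipid-probe fluorescence in the fish gall bladder, intestine or both, judged by eye; inactive = no fluorescence loss, or compound toxic to the fish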;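 also: larvae 5 to 7 days old with five fish per well; signal comes from phospholipase A2 cleavage of quenched PED6 carried via bile; overnight exposure to compound and PED6 before scoring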). Conditions: Zebrafish larvae PED6 lipid processing, fluorescence scoring; screened at 20 µM (by protocol). An outline of the steps: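 Test system – live zebrafish larvae aged 5-7 days, whole organism · Buffer or medium – E3 fish medium · Reagent – quenched phospholipase substrate PED6, 100 nM final, ingested by larvae · Doses – 20 µM single dose · Incubation – overnight compound and PED6 incubation · Technique – visual fluorescence microscopy scoring of gall bladder, gut · Read-out basis – visual per-well fluorescence inhibition score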

Assay [9] is described as follows: loss of swimming-algae plug formation – whole organism, Chlamydomonas reinhardtii, WT vs cilia-less mutant, absorbance, 96-well, primary screen (AID 463189;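 active = inhibition at or above 50% relative to wild type and mutant plate controls; inactive = inhibition below 50%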;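 also: 0% = wild type cc124 cells in DMSO and 100% = ciliumless bld1 mutant cells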). The settings on record: Chlamydomonas reinhardtii gravitaxis, OD600 absorbance, 2 days; at 10 µM; stronger effect = higher value.
The mark [10] stands for this setting: measured here: cell density z-score.
Where [11] appears, read: measured here: nuclear c-Myc green intensity z-score.
The mark [12] stands for this setting: measured here: nuclear pErk red intensity z-score, stronger effect = higher value.

The source made the active and inactive calls.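 The calls were made as follows, unless noted: active = NADPH fluorescence slope more negative than the mean of all samples by about 3 SD, 99.7% confidence; inactive = the rest.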

Sequence of Muscarinic acetylcholine receptor M4 (Homo sapiens) (P08173 whole entry, looked up): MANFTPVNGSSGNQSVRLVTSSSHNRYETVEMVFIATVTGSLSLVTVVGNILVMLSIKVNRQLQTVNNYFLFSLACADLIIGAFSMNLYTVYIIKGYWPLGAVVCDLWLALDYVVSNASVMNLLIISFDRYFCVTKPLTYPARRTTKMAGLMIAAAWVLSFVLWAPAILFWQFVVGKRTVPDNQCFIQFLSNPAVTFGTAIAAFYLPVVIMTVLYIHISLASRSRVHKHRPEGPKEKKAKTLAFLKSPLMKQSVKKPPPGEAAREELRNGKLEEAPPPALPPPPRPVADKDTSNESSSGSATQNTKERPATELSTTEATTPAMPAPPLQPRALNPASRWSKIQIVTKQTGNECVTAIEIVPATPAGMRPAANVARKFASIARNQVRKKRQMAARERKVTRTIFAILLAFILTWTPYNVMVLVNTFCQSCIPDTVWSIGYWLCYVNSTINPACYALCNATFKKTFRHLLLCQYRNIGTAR
Sequence of Voltage-gated potassium channel subunit beta-2 (Rattus norvegicus) (P62483 whole entry, looked up): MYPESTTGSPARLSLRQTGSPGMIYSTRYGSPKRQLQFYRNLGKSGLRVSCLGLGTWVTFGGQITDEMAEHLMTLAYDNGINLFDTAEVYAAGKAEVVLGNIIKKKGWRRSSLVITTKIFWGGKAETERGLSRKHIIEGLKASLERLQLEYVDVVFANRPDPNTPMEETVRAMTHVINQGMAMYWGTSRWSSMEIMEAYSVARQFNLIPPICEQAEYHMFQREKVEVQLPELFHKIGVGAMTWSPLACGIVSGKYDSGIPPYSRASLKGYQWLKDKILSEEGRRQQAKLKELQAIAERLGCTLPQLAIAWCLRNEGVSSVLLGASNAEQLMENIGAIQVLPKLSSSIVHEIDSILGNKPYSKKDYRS
Sequence of Dual specificity protein phosphatase 6 (Homo sapiens) (Q16828 whole entry, looked up): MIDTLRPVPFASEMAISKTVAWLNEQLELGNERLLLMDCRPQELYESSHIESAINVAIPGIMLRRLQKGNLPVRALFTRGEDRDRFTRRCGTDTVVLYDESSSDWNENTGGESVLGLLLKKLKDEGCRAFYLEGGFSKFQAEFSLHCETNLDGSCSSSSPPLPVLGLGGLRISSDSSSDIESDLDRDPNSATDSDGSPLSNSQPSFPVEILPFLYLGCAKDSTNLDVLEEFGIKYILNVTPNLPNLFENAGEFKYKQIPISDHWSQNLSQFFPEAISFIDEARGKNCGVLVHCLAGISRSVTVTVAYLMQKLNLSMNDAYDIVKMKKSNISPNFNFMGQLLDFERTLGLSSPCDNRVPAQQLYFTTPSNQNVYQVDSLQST

What is called inhibition is the change of the read-out against control, counted positive when it falls. Turning to `CC(=O)C1=C(O)C(=O)N(c2ccc(Br)cn2)C1c1ccccc1F` (stereo unspecified), the cell count in assay [1] stood at 545. The inhibition in [1] is -2.5% (inactive); in [2] it was -45.7% (inactive); in assay [4] it was 3.97% (inactive); in assay [9] it was 1.29% (inactive). The same compound registered a nuclei count in assay [2] of 131%. The z-score in assay [3] (setting [10]) is 1.35; in assay [3] (setting [11]), -1.7; in assay [3] (setting [12]) it was -1.31. The results for the fluorescence slope in assay [5] and in assay [7] were -0.454 (inactive) and 0.00688 (inactive), respectively. The NADPH fluorescence slope in [6] was -3.5e-05 (inactive). Further, the outcome in assay [8] was inactive.
On to `Cc1cc(CC(=O)O)c(C)cc1CC(=O)O`, for which the cell count in assay [1] was 590. The inhibition in [1] is -9.1% (inactive); in assay [2], -39.7% (inactive); in assay [4], -7.67% (inactive); in assay [9], -5.83% (inactive). Further, in [2], the nuclei count came to 146%. The figures for the z-score in assay [3] (setting [10]), in assay [3] (setting [11]) and in assay [3] (setting [12]) were -0.726, 1.92 and 1.23, respectively. For the same compound, the fluorescence slope is -0.445 (inactive) in [5] and 0.00496 (inactive) in assay [7]. For the same compound, the NADPH fluorescence slope in assay [6] is -0.000138 (inactive). In [8], the call was inactive.
Consider `O=C(NCc1cccnc1)NC(C(F)(F)F)C(F)(F)F`, for which the cell count in [1] came out at 671. Besides, the inhibition in assay [1] is -1.2% (inactive); in assay [2], -24.5% (inactive); in assay [4], 1.63% (inactive); in assay [9] it was -3.5% (inactive). The compound further displayed a nuclei count in assay [2] of 148%. In addition, the z-score in [3] (setting [10]) was 0.957; in assay [3] (setting [11]), -0.408; in assay [3] (setting [12]) it was -4.89. In addition, the fluorescence slope in [5] is -0.454 (inactive); in assay [7], 0.00444 (inactive). Further, the NADPH fluorescence slope in [6] is -5.1e-05 (inactive). Besides, the compound was classed as inactive in assay [8].
Consider `Clc1ccc(-n2ncc3c(NCc4ccccn4)ncnc32)cc1`, for which the cell count in assay [1] came out at 537. Also, the inhibition in [1] is -14.9% (inactive); in [2] it was 6.6% (inactive); in assay [4], 1.42% (inactive); in assay [9], 0.96% (inactive). The same compound gave a nuclei count in [2] of 106%. Moreover, the z-score in assay [3] (setting [10]) is -1.8; in assay [3] (setting [11]) it was 2.08; in [3] (setting [12]) it was -1.64. Moreover, the fluorescence slope is -0.374 (inactive) in [5] and 0.0062 (inactive) in assay [7]. Further, in assay [6], the NADPH fluorescence slope is 5.6e-06 (inactive). For the same compound, in [8], the outcome was inactive.
With `Nc1nnnn1/N=C/c1cccs1`, the cell count in assay [1] turned out to be 656. Besides, the inhibition in assay [1] is -4.7% (inactive); in [2], -50.1% (inactive); in assay [4] it was -8.95% (inactive); in assay [9], 17.8% (inactive). Further, the nuclei count in assay [2] is 124%. Besides, the z-score in assay [3] (setting [10]) was -0.3; in assay [3] (setting [11]), -1.24; in assay [3] (setting [12]), -0.836. The fluorescence slope is -0.483 (inactive) in assay [5] and 0.00656 (inactive) in assay [7]. For the same compound, the NADPH fluorescence slope in assay [6] was -6.6e-05 (inactive). Moreover, the outcome in assay [8] was inactive.
Regarding `CCN(CC)Cc1c(O)ccc2c(C)c(CC(=O)OC)c(=O)oc12`, in assay [1], the cell count turned out to be 660. Moreover, the inhibition was -1.4% (inactive) in assay [1], 1.9% (inactive) in assay [2], 2.71% (inactive) in assay [4] and 5.82% (inactive) in assay [9]. The compound further yielded a nuclei count in assay [2] of 145%. The results for the z-score in [3] (setting [10]), in assay [3] (setting [11]) and in [3] (setting [12]) were 0.613, -0.319 and -0.573, respectively. Moreover, the fluorescence slope is -0.0165 (inactive) in assay [5] and 0.00599 (inactive) in assay [7]. In assay [6], the NADPH fluorescence slope was -6.9e-06 (inactive). The call in [8] was inactive.
Regarding `N#Cc1c(N2CCOCC2)nc(-c2ccco2)c2c1CCCC2`, the cell count in assay [1] was 536. Besides, the inhibition in assay [1] is -3% (inactive); in assay [2] it was -19.5% (inactive); in [4], -2.09% (inactive); in assay [9] it was 18.9% (inactive). Further, the nuclei count in assay [2] came out at 96.6%. Moreover, the z-score in [3] (setting [10]) was 0.112; in [3] (setting [11]), 0.592; in assay [3] (setting [12]), -1.17. For the same compound, the fluorescence slope in [5] was -0.412 (inactive); in assay [7], 0.00398 (inactive). In addition, the NADPH fluorescence slope in [6] was -2e-05 (inactive). Besides, in assay [8], the compound was classed as inactive.

For the origin of these results see PubChem BioAssay.
